Experiments:
Assay type in all cases: functional
[1] = test system: SN12C; assay: Growth inhibition of human SN12C cells at 10 uM after 48 hrs by sulforhodamine B assay; conditions: read-out: GI
Outline: (§1)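 Run at NCI on the 60-line panel. Cells grown in RPMI 1640 with 5% FBS and 2 mM L-glutamine, plated at 5000–40,000 cells/well by doubling time, and held 24 h at 37 °C before dosing. Drug (DMSO stock) given at a single final 10 µM in triplicate wells for 48 h. Adherent cells fixed with cold TCA (10% final), suspension cells with 16% TCA. SRB stain read at 515 nm. Percent growth from Tz, C and Ti.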

[2] = test system: HT-29; assay: Growth inhibition of human HT-29 cells at 10 uM after 48 hrs by sulforhodamine B assay; conditions: HT-29, 48 h, read-out: GI; outline: as §1
[3] = test system: A549; assay: Growth inhibition of human A549 cells at 10 uM after 48 hrs by sulforhodamine B assay; conditions: A549, 48 h, read-out: GI; outline: as §1
[4] = Growth inhibition of human OVCAR5 cells at 10 uM after 48 hrs by sulforhodamine B assay; conditions: OVCAR-5, 48 h, read-out: GI; outline: as §1
[5] = Growth inhibition of human SKOV3 cells at 10 uM after 48 hrs by sulforhodamine B assay; conditions: SK-OV-3, 48 h, read-out: GI; outline: as §1
[6] = Growth inhibition of human Hs 578T cells at 10 uM after 48 hrs by sulforhodamine B assay; conditions: read-out: GI; outline: as §1
[7] = Growth inhibition of human Caki1 cells at 10 uM after 48 hrs by sulforhodamine B assay; conditions: CAKI-1, 48 h, read-out: GI; outline: as §1
[8] = Growth inhibition of human SW620 cells at 10 uM after 48 hrs by sulforhodamine B assay; conditions: SW-620, 48 h, read-out: GI
Outline: (§2)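 NCI-60 panel, adherent cells grown in RPMI 1640 with 5% FBS and 2 mM L-glutamine, plated at 5000–40,000 cells/well and preincubated 24 h at 37 °C, 5% CO2. 10 µM final compound from DMSO stock, triplicate wells, 48 h. Fixed with cold TCA (10% final, 60 min, 4 °C) and stained with 0.4% SRB. Absorbance read at 515 nm; growth calculated against time-zero and control wells.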

[9] = test system: A498; assay: Growth inhibition of human A498 cells at 10 uM after 48 hrs by sulforhodamine B assay; conditions: A498, 48 h, read-out: GI; outline: as §1
[10] = test system: SR; assay: Growth inhibition of human SR cells at 10 uM after 48 hrs by sulforhodamine B assay; conditions: read-out: GI
Outline: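 NCI-60 screen. Cells were grown in RPMI 1640 with 5% FBS and 2 mM L-glutamine, plated at 5000–40,000 cells/well and held 24 h at 37 °C, 5% CO2. Single 10 µM final dose from DMSO stock, triplicate wells, 48 h. Settled cells were fixed with 80% TCA (16% final) and stained with 0.4% SRB. Dye was solubilized in 10 mM Tris and read at 515 nm. Growth was calculated against time-zero and untreated wells.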

[11] = Growth inhibition of human OVCAR3 cells at 10 uM after 48 hrs by sulforhodamine B assay; conditions: OVCAR-3, 48 h, read-out: GI; outline: as §1
[12] = Growth inhibition of human SNB19 cells at 10 uM after 48 hrs by sulforhodamine B assay; conditions: SNB-19, 48 h, read-out: GI; outline: as §1
[13] = Growth inhibition of human HOP92 cells at 10 uM after 48 hrs by sulforhodamine B assay; conditions: HOP-92, 48 h, read-out: GI; outline: as §1
[14] = test system: CCRF-CEM; assay: Growth inhibition of human CCRF-CEM cells at 10 uM after 48 hrs by sulforhodamine B assay; conditions: read-out: GI; outline: as §1
[15] = Growth inhibition of human LOXIMVI cells at 10 uM after 48 hrs by sulforhodamine B assay; conditions: LOX IMVI, read-out: GI; outline: as §1
[16] = Growth inhibition of human RXF393 cells at 10 uM after 48 hrs by sulforhodamine B assay; conditions: RXF 393, 48 h, read-out: GI; outline: as §1
[17] = Growth inhibition of human HCT116 cells at 10 uM after 48 hrs by sulforhodamine B assay; conditions: HCT-116, 48 h, read-out: GI; outline: as §1
[18] = test system: M14; assay: Growth inhibition of human M14 cells at 10 uM after 48 hrs by sulforhodamine B assay; conditions: M14, 48 h, read-out: GI; outline: as §1
[19] = test system: NCI-H522; assay: Growth inhibition of human NCI-H522 cells at 10 uM after 48 hrs by sulforhodamine B assay; conditions: NCI-H522, 48 h, read-out: GI; outline: as §1
[20] = test system: Malme-3M; assay: Growth inhibition of human MALME-3M cells at 10 uM after 48 hrs by sulforhodamine B assay; conditions: read-out: GI; outline: as §1
[21] = test system: SK-MEL-5; assay: Growth inhibition of human SK-MEL-5 cells at 10 uM after 48 hrs by sulforhodamine B assay; conditions: SK-MEL-5, 48 h, read-out: GI; outline: as §1
[22] = test system: NCI-H23; assay: Growth inhibition of human NCI-H23 cells at 10 uM after 48 hrs by sulforhodamine B assay; conditions: NCI-H23, 48 h, read-out: GI; outline: as §1
[23] = test system: MDA-MB-435; assay: Growth inhibition of human MDA-MB-435 cells at 10 uM after 48 hrs by sulforhodamine B assay; conditions: MDA-MB-435, 48 h, read-out: GI; outline: as §1
[24] = test system: NCI-H226; assay: Growth inhibition of human NCI-H226 cells at 10 uM after 48 hrs by sulforhodamine B assay; conditions: NCI-H226, 48 h, read-out: GI; outline: as §1
[25] = test system: U-251; assay: Growth inhibition of human U251 cells at 10 uM after 48 hrs by sulforhodamine B assay; conditions: U-251, 48 h, read-out: GI; outline: as §2
[26] = Growth inhibition of human OVCAR8 cells at 10 uM after 48 hrs by sulforhodamine B assay; conditions: OVCAR-8, 48 h, read-out: GI; outline: as §1
[27] = Growth inhibition of human PC3 cells at 10 uM after 48 hrs by sulforhodamine B assay; conditions: PC-3, 48 h, read-out: GI; outline: as §1
[28] = test system: MDA-MB-468; assay: Growth inhibition of human MDA-MB-468 cells at 10 uM after 48 hrs by sulforhodamine B assay; conditions: MDA-MB-468, 48 h, read-out: GI; outline: as §1
[29] = Growth inhibition of human HCT15 cells at 10 uM after 48 hrs by sulforhodamine B assay; conditions: HCT-15, 48 h, read-out: GI; outline: as §1
[30] = test system: MDA-MB-231; assay: Growth inhibition of human MDA-MB-231 cells at 10 uM after 48 hrs by sulforhodamine B assay; conditions: MDA-MB-231, 48 h, read-out: GI; outline: as §1
[31] = test system: NCI-H460; assay: Growth inhibition of human NCI-H460 cells at 10 uM after 48 hrs by sulforhodamine B assay; conditions: NCI-H460, 48 h, read-out: GI; outline: as §1
[32] = test system: ACHN; assay: Growth inhibition of human ACHN cells at 10 uM after 48 hrs by sulforhodamine B assay; conditions: read-out: GI; outline: as §1
[33] = Growth inhibition of human SF268 cells at 10 uM after 48 hrs by sulforhodamine B assay; conditions: SF-268, 48 h, read-out: GI; outline: as §1
[34] = Growth inhibition of human UO31 cells at 10 uM after 48 hrs by sulforhodamine B assay; conditions: UO-31, 48 h, read-out: GI; outline: as §2

## COc1ccc(Cc2nnc(Nc3ccc(NC(=O)Nc4ccc(OC)cc4)cc3)c3ccccc23)cc1
[1]
  inhibition of growth at 10 µM: < 30%
[2]
  inhibition of growth at 10 µM: 34%
[3]
  inhibition of growth at 10 µM: < 30%
[4]
  inhibition of growth at 10 µM: < 30%
[5]
  inhibition of growth at 10 µM: < 30%
[6]
  inhibition of growth at 10 µM: 96%
[7]
  inhibition of growth at 10 µM: < 30%
[8]
  inhibition of growth at 10 µM: < 30%
[9]
  inhibition of growth at 10 µM: < 30%
[10]
  inhibition of growth at 10 µM: 39%
[11]
  inhibition of growth at 10 µM: < 30%
[12]
  inhibition of growth at 10 µM: < 30%
[13]
  inhibition of growth at 10 µM: < 30%
[14]
  inhibition of growth at 10 µM: 40%
[15]
  inhibition of growth at 10 µM: < 30%
[16]
  inhibition of growth at 10 µM: 100%
[17]
  inhibition of growth at 10 µM: 34%
[18]
  inhibition of growth at 10 µM: < 30%
[19]
  inhibition of growth at 10 µM: 36%
[20]
  inhibition of growth at 10 µM: 31%
[21]
  inhibition of growth at 10 µM: < 30%
[22]
  inhibition of growth at 10 µM: < 30%
[23]
  inhibition of growth at 10 µM: < 30%
[24]
  inhibition of growth at 10 µM: < 30%
[25]
  inhibition of growth at 10 µM: 49%
[26]
  inhibition of growth at 10 µM: < 30%
[27]
  inhibition of growth at 10 µM: 30%
[28]
  inhibition of growth at 10 µM: < 30%
[29]
  inhibition of growth at 10 µM: 39%
[30]
  inhibition of growth at 10 µM: 46%
[31]
  inhibition of growth at 10 µM: < 30%
[32]
  inhibition of growth at 10 µM: 32%
[33]
  inhibition of growth at 10 µM: < 30%
[34]
  inhibition of growth at 10 µM: < 30%
